Results from ChEMBL document CHEMBL1129067, “Dioxabicyclooctanyl naphthalenenitriles as nonredox 5-lipoxygenase inhibitors: structure-activity relationship study directed toward the improvement of metabolic stability” (J Med Chem, 1996).

How the values were obtained:
[1] = species on record: Homo sapiens; test: Compound was tested for the inhibition of LTB4 production in human whole blood (HWB); type: functional
Method in brief: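 LTB4 generation measured in human whole blood. IC50 values are the mean of at least two independent titrations, though some values come from a single titration. Where more than two IC50 values were determined, the 95% confidence limits were within 90% of the mean.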

[2] = target: T1, Polyunsaturated fatty acid 5-lipoxygenase (Homo sapiens, UniProt P09917); test: Potency to inhibit oxidation of arachidonic acid by recombinant human 5-lipoxygenase
T1 sequence (P09917 whole entry): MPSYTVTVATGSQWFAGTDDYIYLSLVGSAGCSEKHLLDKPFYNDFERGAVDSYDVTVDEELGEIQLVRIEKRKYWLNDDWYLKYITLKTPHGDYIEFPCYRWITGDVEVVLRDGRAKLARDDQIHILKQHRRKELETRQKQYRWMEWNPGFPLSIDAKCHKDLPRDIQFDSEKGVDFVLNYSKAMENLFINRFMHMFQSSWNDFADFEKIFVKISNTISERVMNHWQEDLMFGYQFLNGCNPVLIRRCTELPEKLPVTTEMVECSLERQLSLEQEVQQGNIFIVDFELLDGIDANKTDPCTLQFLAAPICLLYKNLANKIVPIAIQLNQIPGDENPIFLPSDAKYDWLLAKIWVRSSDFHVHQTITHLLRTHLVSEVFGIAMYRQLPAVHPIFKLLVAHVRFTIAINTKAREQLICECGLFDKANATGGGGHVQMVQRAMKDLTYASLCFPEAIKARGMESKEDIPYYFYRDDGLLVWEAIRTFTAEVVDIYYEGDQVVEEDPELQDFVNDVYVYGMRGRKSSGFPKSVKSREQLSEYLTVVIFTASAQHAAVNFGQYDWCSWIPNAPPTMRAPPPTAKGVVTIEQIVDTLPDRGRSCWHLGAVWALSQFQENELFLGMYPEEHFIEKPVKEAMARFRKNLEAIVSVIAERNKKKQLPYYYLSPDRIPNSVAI

[3] = species on record: Homo sapiens; test: Test inhibition of LTB4 production in human peripheral blood polymorphonuclear leukocytes (HPMN); type: functional
Method in brief: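 LTB4 generation measured in human peripheral blood polymorphonuclear leukocytes. IC50 values are the mean of at least two independent determinations, though some values come from a single titration.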

SMILES	IC50 ([1]; Homo sapiens, Blood)	IC50 [2]	IC50 ([3]; Homo sapiens)	IC50 [1]	IC50 [3]
CC(c1cc2ccccc2s1)N(O)C(N)=O (configuration not stated) [ZILEUTON]	2 µM				
O=C1OCc2c1cc1cc(OCc3cccc(C4(O)CC5CCC(C4)O5)c3)ccc1c2-c1ccccc1 (configuration not stated)	1 µM	0.32 µM	0.008 µM		
O=C(O)c1cc(-c2ccccc2)c2ccc(OCc3cccc(C4(O)CCOCC4)c3)cc2c1			0.19 µM		
COC1(c2cc(F)cc(OCc3ccc4c(ccc(=O)n4C)c3)c2)CCOCC1 [ZD-2138]	0.08 µM	0.33 µM	0.01 µM		
O=C1OCc2c1cc1cc(OCc3cccc(C4(O)CCOCC4)c3)ccc1c2-c1ccccc1Cl	1.1 µM	0.38 µM	0.011 µM		
O=C1OC(O)c2c1cc1cc(OCc3cccc(C4(O)CCOCC4)c3)ccc1c2-c1ccccc1 (configuration not stated)	> 3 µM	> 6 µM	> 0.7 µM		
O=C1OCc2c1cc1cc(OCc3cccc(C4(O)CCOCC4)c3)ccc1c2-c1cccnc1	1.2 µM	0.72 µM	0.025 µM		
COC(=O)c1cc(-c2ccccc2)c2ccc(OCc3cccc(C4(O)CCOCC4)c3)cc2c1	0.1 µM	0.07 µM	0.003 µM		
O=C1OCc2c1cc1cc(OCc3cccc(C4(O)CCOCC4)c3)ccc1c2-c1ccco1	0.45 µM	0.28 µM	0.005 µM		
N#Cc1cc(-c2ccoc2)c2ccc(OCc3cccc(C4(O)CC5COC(C4)O5)c3)cc2c1 (configuration not stated)	0.15 µM	0.19 µM	0.003 µM		
CC1CC(O)(c2cccc(COc3ccc4c(-c5ccccc5)c5c(cc4c3)C(=O)OC5)c2)CC(C)O1 (configuration not stated)	0.9 µM	0.18 µM	0.003 µM		
CC1(C)COC(c2cc(-c3ccoc3)c3ccc(OCc4cccc(C5(O)CCOCC5)c4)cc3c2)=N1	2.9 µM	0.19 µM	0.017 µM		
O=C1OCc2c1cc1cc(OCc3cccc(C4(O)CCOCC4)c3)ccc1c2-c1ccccc1F	1.8 µM	0.36 µM	0.018 µM		
O=C1OCc2c1cc1cc(OCc3cccc(C4(O)CC5C=CC(C4)O5)c3)ccc1c2-c1ccccc1 (configuration not stated)	> 3 µM	0.4 µM	0.027 µM		
N#Cc1cc(-c2ccccc2)c2ccc(OCc3cccc(C4(O)CCOCC4)c3)cc2c1	0.1 µM	0.12 µM	0.003 µM		
N#Cc1cc(-c2ccoc2)c2ccc(OCc3cccc(C4(O)CCOCC4)c3)cc2c1	0.01 µM	0.03 µM	0.002 µM		
OC1(c2cccc(COc3ccc4c(-c5ccoc5)cc(Cc5nccs5)cc4c3)c2)CCOCC1	0.66 µM	0.14 µM	0.001 µM		
OC1(c2cccc(COc3ccc4c(-c5ccccc5)cc(Cn5ccnc5)cc4c3)c2)CCOCC1		0.64 µM	0.04 µM		
CCCCc1cc(C(=O)OC)cc2cc(OCc3cccc(C4(O)CCOCC4)c3)ccc12		2.2 µM	0.015 µM		
CC(=O)c1cc(-c2ccccc2)c2ccc(OCc3cccc(C4(O)CCOCC4)c3)cc2c1	0.09 µM	0.13 µM	0.002 µM		
O=C(c1cccnc1)c1cc(-c2ccoc2)c2ccc(OCc3cccc(C4(O)CCOCC4)c3)cc2c1	0.37 µM	0.12 µM	0.007 µM		
Cn1nnnc1-c1cc(-c2ccccc2)c2ccc(OCc3cccc(C4(O)CCOCC4)c3)cc2c1	> 10 µM	3 µM	> 0.067 µM		
CC(O)c1cc(-c2ccccc2)c2ccc(OCc3cccc(C4(O)CCOCC4)c3)cc2c1 (configuration not stated)	0.675 µM	0.52 µM	0.028 µM		
CC1(C)OC(=O)c2cc3cc(OCc4cccc(C5(O)CCOCC5)c4)ccc3c(-c3ccccc3)c21	> 3 µM	> 6 µM	0.08 µM		
OC1(c2cccc(COc3ccc4c(-c5ccoc5)cc(-c5nc6ccccc6s5)cc4c3)c2)CCOCC1		> 6 µM	> 0.062 µM		
COc1cccc(-c2c3c(cc4cc(OCc5cccc(C6(O)CCOCC6)c5)ccc24)C(=O)OC3)c1	0.26 µM	0.08 µM	0.004 µM		
O=C1OCc2c1cc1cc(OCc3cccc(C4(O)CCOCC4)c3)ccc1c2-c1ccsc1	0.05 µM	0.027 µM	0.002 µM		
OC1(c2cccc(COc3ccc4c(-c5ccoc5)cc(C5=NCCS5)cc4c3)c2)CCOCC1	0.075 µM	0.05 µM	0.002 µM		
COC(=O)c1cc(Cc2ccccc2)c2ccc(OCc3cccc(C4(O)CCOCC4)c3)cc2c1		> 6 µM	> 0.07 µM		
OCc1cc(-c2ccccc2)c2ccc(OCc3cccc(C4(O)CCOCC4)c3)cc2c1		0.26 µM	0.009 µM		

Other lines, results leading:

IC50 ([1]; Homo sapiens, Blood)	IC50 [2]	IC50 ([3]; Homo sapiens)	IC50 [1]	IC50 [3]	SMILES
0.1 µM	0.026 µM	0.002 µM			O=C1OCc2c1cc1cc(OCc3cccc(C4(O)CCOCC4)c3)ccc1c2-c1ccoc1
0.54 µM	0.24 µM	0.006 µM			O=C1OCc2c1cc1cc(OCc3cccc(C4(O)CC5COC(C4)O5)c3)ccc1c2-c1ccccc1 (configuration not stated)
0.13 µM	0.05 µM	0.002 µM			O=C(c1cc(-c2ccoc2)c2ccc(OCc3cccc(C4(O)CCOCC4)c3)cc2c1)c1nccs1
0.41 µM	0.14 µM	0.003 µM			O=C1OCc2c1cc1cc(OCc3cccc(C4(O)CCOCC4)c3)ccc1c2-c1ccc(F)cc1
0.2 µM	0.07 µM	0.001 µM			O=C(c1ccccc1)c1cc(-c2ccoc2)c2ccc(OCc3cccc(C4(O)CCOCC4)c3)cc2c1
0.12 µM	0.023 µM	0.002 µM			COC1CC(O)(c2cccc(COc3ccc4c(-c5ccccc5)c5c(cc4c3)C(=O)OC5)c2)CCO1 (configuration not stated)
	0.34 µM		2.1 µM	0.021 µM	O=C1OCc2c1cc1cc(OCc3cccc(C4(O)CC5COC(C4)O5)c3)ccc1c2-c1ccoc1 (stereo in doubt; 3v)
0.31 µM	0.12 µM	0.004 µM			Cn1nnc(-c2cc(-c3ccccc3)c3ccc(OCc4cccc(C5(O)CCOCC5)c4)cc3c2)n1
> 3 µM	5.5 µM	0.026 µM			O=C1OCc2c1cc1cc(OCc3cccc(C4(O)CCOCC4)c3)ccc1c2-c1ccc(Cl)cc1
> 1 µM	0.76 µM	0.01 µM			CCc1cc(-c2ccccc2)c2ccc(OCc3cccc(C4(O)CCOCC4)c3)cc2c1
0.2 µM	0.16 µM	0.004 µM			COCc1cc(-c2ccccc2)c2ccc(OCc3cccc(C4(O)CCOCC4)c3)cc2c1
> 3 µM	0.39 µM	0.035 µM			O=C1CC(O)(c2cccc(COc3ccc4c(-c5ccccc5)c5c(cc4c3)C(=O)OC5)c2)CCO1 (configuration not stated)
		0.059 µM			CC(C)(O)c1cc(-c2ccccc2)c2ccc(OCc3cccc(C4(O)CCOCC4)c3)cc2c1
> 3 µM	> 6 µM	> 0.7 µM			OC1(c2cccc(COc3ccc4c(-c5ccccc5)cc(-c5nn[nH]n5)cc4c3)c2)CCOCC1
	0.14 µM			0.007 µM	O=C1OCc2c1cc1cc(OCc3cccc(C4(O)CC5COC(C4)O5)c3)ccc1c2-c1ccoc1 (stereo in doubt; 3u)
	6 µM	0.089 µM			COc1ccc(-c2c3c(cc4cc(OCc5cccc(C6(O)CCOCC6)c5)ccc24)C(=O)OC3)cc1
> 1 µM	1.2 µM	0.041 µM			COC(C)c1cc(-c2ccccc2)c2ccc(OCc3cccc(C4(O)CCOCC4)c3)cc2c1 (configuration not stated)
> 3 µM	1.3 µM	0.15 µM			CC1OC(=O)c2cc3cc(OCc4cccc(C5(O)CCOCC5)c4)ccc3c(-c3ccccc3)c21 (configuration not stated)
0.08 µM	0.08 µM	0.002 µM			Cn1nnc(-c2cc(-c3ccoc3)c3ccc(OCc4cccc(C5(O)CCOCC5)c4)cc3c2)n1
1.6 µM	0.81 µM	0.015 µM			O=C1OCc2c1cc1cc(OCc3cccc(C4(O)CCOC(O)C4)c3)ccc1c2-c1ccccc1 (configuration not stated)
0.05 µM	0.07 µM	0.003 µM			OC1(c2cccc(COc3ccc4c(-c5ccoc5)cc(C5=NCCO5)cc4c3)c2)CCOCC1
0.14 µM		0.002 µM			O=C1OCc2c1cc1cc(OCc3cccc(C4(O)CCOCC4)c3)ccc1c2-c1ccccc1
